Columns and labels:
[1] = biological target: T1, Metabotropic glutamate receptor 1 (Homo sapiens, UniProt Q13255); assay: Agonist activity of the compound at Metabotropic Excitatory Amino acid Receptors Expressed in CHO cells. mGlu1-alpha; assay type: functional, cell-based
Outline: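 CHO cells stably expressing mGlu1α, seeded 2 days before assay and labelled with [3H]inositol (1 µCi/mL) for 24 h. Ligand in PBS-LiCl for 20 min; total [3H]inositol mono-, bis- and trisphosphates by ion-exchange chromatography, fold over buffer-only control. EC50 from dose-response, mean ± SEM of at least two independent experiments.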

[2] = biological target: Glutamate receptor ionotropic, AMPA (Rattus norvegicus, UniProt P19490+P19491+P19492+P19493); assay: Agonistic activity at Ionotropic glutamate receptor AMPA of rat brain membrane using [3H]AMPA as radioligand; assay type: functional
[3] = biological target: Glutamate receptor ionotropic, kainate; assay: The compound was evaluated for agonist to competitive inhibition of radioligand ([3H]- kainic acid ) at Ionotropic glutamate receptor kainate; assay type: functional
Glutamate NMDA receptor [4] = assay: Agonistic activity at NMDA receptor of rat brain membrane using [3H]MK-801 as radioligand; assay type: functional
Outline: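 Rat brain membranes were prepared per Ransom and Stec. [3H]MK-801 binding was run on fully stimulated membranes, with incubation lengthened to 4 h.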

[5] = biological target: T2, Metabotropic glutamate receptor 6 (Homo sapiens, UniProt O15303); assay: Agonist activity of the compound at Metabotropic Excitatory Amino acid Receptors Expressed in CHO cells. mGlu6; assay type: functional, cell-based
T2 sequence (O15303 whole entry): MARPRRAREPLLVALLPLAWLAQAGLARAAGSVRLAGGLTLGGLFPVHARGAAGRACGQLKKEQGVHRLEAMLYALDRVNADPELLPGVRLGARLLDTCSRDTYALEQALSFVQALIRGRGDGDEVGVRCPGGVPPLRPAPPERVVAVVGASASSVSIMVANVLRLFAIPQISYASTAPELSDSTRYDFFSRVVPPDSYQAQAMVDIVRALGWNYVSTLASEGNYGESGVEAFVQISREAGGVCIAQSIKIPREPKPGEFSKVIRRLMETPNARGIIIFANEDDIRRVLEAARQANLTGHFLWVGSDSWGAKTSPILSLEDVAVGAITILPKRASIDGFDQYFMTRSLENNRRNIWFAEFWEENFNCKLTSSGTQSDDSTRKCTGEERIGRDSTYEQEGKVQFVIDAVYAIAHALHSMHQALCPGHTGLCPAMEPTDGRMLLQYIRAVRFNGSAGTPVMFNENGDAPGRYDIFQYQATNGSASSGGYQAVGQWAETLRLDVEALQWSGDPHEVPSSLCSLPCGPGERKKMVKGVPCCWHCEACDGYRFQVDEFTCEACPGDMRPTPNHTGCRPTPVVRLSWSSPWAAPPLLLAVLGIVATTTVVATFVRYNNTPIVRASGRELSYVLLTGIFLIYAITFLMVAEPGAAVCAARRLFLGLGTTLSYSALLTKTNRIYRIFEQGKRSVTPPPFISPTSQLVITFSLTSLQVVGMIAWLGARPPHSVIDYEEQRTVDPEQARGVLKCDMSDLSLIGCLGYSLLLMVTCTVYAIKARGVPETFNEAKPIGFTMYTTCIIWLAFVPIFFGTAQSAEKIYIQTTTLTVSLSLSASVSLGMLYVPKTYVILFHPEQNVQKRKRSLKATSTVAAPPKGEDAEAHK
Outline: (§1)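 CHO cells expressing mGlu2, mGlu4a or mGlu6, seeded 2 days before assay. Incubated 10 min in PBS with ligand, 10 µM forskolin and 1 mM IBMX. […] EC50 from dose-response, mean ± SEM of at least two independent experiments.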

Glutamate NMDA receptor [6] = assay: The compound was evaluated for agonist activity at NMDA receptor in rat cortical wedge preparation; assay type: functional
Outline: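 Rat cortical wedge under superfusion. Test and standard compounds were dissolved in the superfusion medium, and the potential difference between the recording and reference electrodes was charted.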

[7] = biological target: T2, Metabotropic glutamate receptor 6; assay: Agonistic activity at mGlu6 receptor expressed in CHO cells; assay type: functional, cell-based
Outline: (§2)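 CHO cells expressing the receptor were kept at 37 °C in DMEM with 2 mM glutamine, 1% proline and 10% dialyzed FCS, and plated 2 days before assay. Cells were incubated 10 min in PBS with ligand, 10 µM forskolin and 1 mM IBMX, and cAMP was measured by RIA. Agonism is inhibition of forskolin-induced cAMP versus buffer-only control.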

[8] = biological target: T3, Metabotropic glutamate receptor 2 (Homo sapiens, UniProt Q14416); assay: Agonistic activity at mGlu2 receptor expressed in CHO cells; assay type: functional, cell-based; outline: as §2
T3 sequence (Q14416 whole entry): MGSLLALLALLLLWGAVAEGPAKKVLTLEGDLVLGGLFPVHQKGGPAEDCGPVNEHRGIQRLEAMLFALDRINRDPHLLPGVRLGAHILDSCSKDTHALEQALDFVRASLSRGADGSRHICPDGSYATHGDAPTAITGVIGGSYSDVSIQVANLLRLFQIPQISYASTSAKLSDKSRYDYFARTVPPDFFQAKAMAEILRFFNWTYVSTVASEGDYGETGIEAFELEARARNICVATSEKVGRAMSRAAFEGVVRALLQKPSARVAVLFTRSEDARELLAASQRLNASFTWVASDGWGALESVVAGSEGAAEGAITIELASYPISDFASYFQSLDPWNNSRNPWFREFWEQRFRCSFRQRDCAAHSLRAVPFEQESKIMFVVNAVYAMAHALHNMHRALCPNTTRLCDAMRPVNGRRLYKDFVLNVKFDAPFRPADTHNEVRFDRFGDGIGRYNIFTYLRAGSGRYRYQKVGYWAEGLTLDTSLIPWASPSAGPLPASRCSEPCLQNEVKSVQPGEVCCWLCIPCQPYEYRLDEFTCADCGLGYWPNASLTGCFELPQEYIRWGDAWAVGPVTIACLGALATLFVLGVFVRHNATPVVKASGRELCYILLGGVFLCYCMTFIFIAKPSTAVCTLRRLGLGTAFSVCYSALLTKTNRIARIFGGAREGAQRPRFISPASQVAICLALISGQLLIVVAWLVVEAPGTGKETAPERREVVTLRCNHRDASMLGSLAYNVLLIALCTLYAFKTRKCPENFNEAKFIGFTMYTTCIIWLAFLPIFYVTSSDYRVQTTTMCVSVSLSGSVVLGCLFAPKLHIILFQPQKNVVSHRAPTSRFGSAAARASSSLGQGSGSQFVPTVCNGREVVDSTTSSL

[9] = biological target: T1, Metabotropic glutamate receptor 1; assay: Agonistic activity at mGlu1-alpha receptor expressed in CHO cells; assay type: functional, cell-based
[10] = biological target: T4, Metabotropic glutamate receptor 4 (Homo sapiens, UniProt Q14833); assay: Agonistic activity at mGlu4a receptor expressed in CHO cells; assay type: functional, cell-based; outline: as §2
T4 sequence (Q14833 whole entry): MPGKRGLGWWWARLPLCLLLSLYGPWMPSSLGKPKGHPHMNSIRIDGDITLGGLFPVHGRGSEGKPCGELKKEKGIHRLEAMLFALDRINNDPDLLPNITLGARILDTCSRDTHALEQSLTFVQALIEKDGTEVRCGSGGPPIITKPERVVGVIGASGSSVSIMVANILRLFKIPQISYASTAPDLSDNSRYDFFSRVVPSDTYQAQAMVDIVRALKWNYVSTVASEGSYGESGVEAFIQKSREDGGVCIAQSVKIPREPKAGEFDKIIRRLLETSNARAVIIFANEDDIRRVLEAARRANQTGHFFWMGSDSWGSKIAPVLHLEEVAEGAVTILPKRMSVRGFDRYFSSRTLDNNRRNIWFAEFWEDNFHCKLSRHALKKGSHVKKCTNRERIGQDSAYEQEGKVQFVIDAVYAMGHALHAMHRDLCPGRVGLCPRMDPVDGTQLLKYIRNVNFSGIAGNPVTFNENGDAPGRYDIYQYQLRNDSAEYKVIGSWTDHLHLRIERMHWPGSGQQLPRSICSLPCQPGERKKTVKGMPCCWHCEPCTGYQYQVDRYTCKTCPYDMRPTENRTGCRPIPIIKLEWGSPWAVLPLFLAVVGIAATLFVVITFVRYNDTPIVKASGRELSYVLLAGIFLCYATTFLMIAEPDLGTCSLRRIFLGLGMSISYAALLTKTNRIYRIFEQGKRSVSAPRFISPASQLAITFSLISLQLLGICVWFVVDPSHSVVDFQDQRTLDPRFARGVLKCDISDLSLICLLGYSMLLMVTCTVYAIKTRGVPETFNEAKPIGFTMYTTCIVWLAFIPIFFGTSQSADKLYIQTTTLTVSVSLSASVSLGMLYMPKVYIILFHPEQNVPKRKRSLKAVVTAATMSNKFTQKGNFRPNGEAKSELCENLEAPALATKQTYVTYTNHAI

[11] = biological target: T3, Metabotropic glutamate receptor 2; assay: Agonist activity of the compound at Metabotropic Excitatory Amino acid Receptors Expressed in CHO cells. mGlu2; assay type: functional, cell-based
Outline: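 CHO cells expressing mGlu2, mGlu4a or mGlu6, seeded 2 days before assay. Incubated 10 min in PBS with ligand, 10 µM forskolin and 1 mM IBMX. EC50 from dose-response, mean ± SEM of at least two independent experiments.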

[12] = biological target: T4, Metabotropic glutamate receptor 4; assay: Agonist activity of the compound at Metabotropic Excitatory Amino acid Receptors Expressed in CHO cells. mGlu4a; assay type: functional, cell-based; outline: as §1

T1 sequence (Q13255 whole entry): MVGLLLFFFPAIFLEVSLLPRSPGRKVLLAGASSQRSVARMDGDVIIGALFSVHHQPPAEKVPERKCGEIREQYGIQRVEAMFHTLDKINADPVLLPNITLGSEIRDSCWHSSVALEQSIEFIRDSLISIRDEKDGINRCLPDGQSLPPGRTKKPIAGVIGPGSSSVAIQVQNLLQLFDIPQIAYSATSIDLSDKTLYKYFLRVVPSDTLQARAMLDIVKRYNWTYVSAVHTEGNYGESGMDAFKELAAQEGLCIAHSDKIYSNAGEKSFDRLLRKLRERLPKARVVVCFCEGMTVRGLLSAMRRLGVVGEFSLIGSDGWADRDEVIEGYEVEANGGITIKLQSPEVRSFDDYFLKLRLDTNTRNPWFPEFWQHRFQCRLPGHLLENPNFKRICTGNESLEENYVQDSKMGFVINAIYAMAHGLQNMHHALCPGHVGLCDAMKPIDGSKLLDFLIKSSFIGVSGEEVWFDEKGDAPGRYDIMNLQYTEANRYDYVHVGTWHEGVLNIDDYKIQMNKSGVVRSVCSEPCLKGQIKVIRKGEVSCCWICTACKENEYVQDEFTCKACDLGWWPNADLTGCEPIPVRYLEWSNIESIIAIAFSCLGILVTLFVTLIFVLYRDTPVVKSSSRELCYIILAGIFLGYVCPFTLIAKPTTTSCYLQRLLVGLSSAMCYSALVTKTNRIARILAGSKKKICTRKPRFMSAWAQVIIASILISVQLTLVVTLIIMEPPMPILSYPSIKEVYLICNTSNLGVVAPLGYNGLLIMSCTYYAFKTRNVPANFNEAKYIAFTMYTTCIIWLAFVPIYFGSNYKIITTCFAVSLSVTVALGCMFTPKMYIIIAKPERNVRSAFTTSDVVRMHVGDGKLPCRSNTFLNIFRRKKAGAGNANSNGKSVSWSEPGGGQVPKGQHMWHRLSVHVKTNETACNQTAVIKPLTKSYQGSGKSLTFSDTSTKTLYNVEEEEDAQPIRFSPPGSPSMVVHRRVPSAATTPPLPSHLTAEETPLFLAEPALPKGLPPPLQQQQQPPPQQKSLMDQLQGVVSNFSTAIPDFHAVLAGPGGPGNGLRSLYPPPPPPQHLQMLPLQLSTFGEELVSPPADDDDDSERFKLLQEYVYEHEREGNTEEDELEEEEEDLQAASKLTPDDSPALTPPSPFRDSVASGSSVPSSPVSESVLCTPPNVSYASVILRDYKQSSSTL

| Structure (SMILES) | EC50 [7] [µM] | EC50 [8] [mM] | EC50 [9] [mM] | other results |
| --- | --- | --- | --- | --- |
| Cc1o[nH]c(=O)c1C(N)C(=O)O (stereo not drawn) | – | – | – | EC50 [1]: > 1 mM; IC50 [2]: > 100 µM; IC50 [3]: > 100 µM; IC50 (Glutamate NMDA receptor [4]): > 100 µM; EC50 [5]: > 1000 µM; EC50 (Glutamate NMDA receptor [6]): 12 µM |
| N[C@H](CCCC(=O)O)C(=O)O | > 1000 | > 1 | > 1 | – |
| N[C@@H](CCCC(=O)O)C(=O)O [(S)-2-AMINOADIPIC ACID] | 140 | 0.035 | > 1 | EC50 [10]: > 3 mM |
| N[C@@H](CC(=O)O)C(=O)O [ASPARTIC ACID] | > 1000 | > 1 | > 1 | – |
| NC(CCCCCC(=O)O)C(=O)O (stereo not drawn) | > 1000 | > 1 | > 1 | – |
| NC(CCCCC(=O)O)C(=O)O (stereo not drawn) | > 1000 | > 1 | > 1 | – |
| Cc1onc(O)c1C[C@@H](N)C(=O)O | – | – | – | EC50 [1]: > 1 mM; EC50 [11]: > 1 mM; EC50 [5]: > 1000 µM |
| N[C@H](CC(=O)O)C(=O)O [D-ASPARTATE] | > 1000 | > 1 | > 1 | – |
| Cc1onc(O)c1C[C@H](N)C(=O)O [(S)-AMPA] | – | – | – | EC50 [1]: > 1 mM; EC50 [11]: > 1 mM; EC50 [12]: > 3 mM; EC50 [5]: 220 µM |

The next lines start with results.

| EC50 [7] [µM] | EC50 [8] [mM] | EC50 [9] [mM] | Structure (SMILES) | other results |
| --- | --- | --- | --- | --- |
| > 1000 | > 1 | > 1 | Cc1o[nH]c(=O)c1CCCCC(N)C(=O)O (stereo not drawn) | – |
| 82 | > 1 | > 1 | Cc1onc(O)c1CCC(N)C(=O)O (stereo not drawn) | EC50 [10]: > 3 mM |
| 410 | > 1 | > 1 | Cc1onc(O)c1CCCC(N)C(=O)O (stereo not drawn) | EC50 [10]: > 3 mM |

Reference: ChEMBL document CHEMBL1129268 (J Med Chem, 1996)
